Assay results gathered from unrelated publications.
Protocols differ between the studies behind these lines.
CDK2 with cyclin A2: Cyclin-dependent kinase 2, with cyclin A2 (CDK2, Homo sapiens, UniProt P24941)
ST14: Suppressor of tumorigenicity 14 protein (ST14, Homo sapiens, UniProt Q9Y5Y6)

CC(=O)c1c(C)c2cnc(Nc3ccc(N4CCNCC4)cn3)nc2n(C2CCCC2)c1=O
activity vs control (Cyclin-dependent kinase 2 (CDK2, Homo sapiens, UniProt P24941); enzyme activity, inhibitor, ADP detection; 1 µM): 79%

CNC(=O)c1cc(Oc2ccc(NC(=O)Nc3ccc(Cl)c(C(F)(F)F)c3)cc2)ccn1
inhibition (CDK2 with cyclin A2; enzyme activity, inhibitor; 1 nM): 19.6%

C[C@H]1c2nc3ccccc3c(-c3ccccc3)c2[C@H]2C[C@@H]1N(Cc1ccccc1)C[C@]2(C)O
inhibition (Delta-type opioid receptor (Oprd1, Rattus norvegicus, UniProt P33533); ligand displacement, radioligand; 1 µM): 0%

CC(=O)Nc1c(N)nc(SCC(=O)NN)[nH]c1=O
inhibition (CDK2 with cyclin A2; enzyme activity, inhibitor; 5 nM): 14.6%

N=C(N)NCCC[C@H](NC(=O)[C@H](Cc1cccc2ccccc12)NC(=O)[C@H](Cc1cscn1)NC(=O)CCc1ccccc1)C(=O)c1nc2ccccc2s1
remaining activity (ST14; enzyme activity, inhibitor; 0.1 µM): 6%

CNc1ncc2c(/C=C/C(=O)N3CCC(OC)CC3)nn(Cc3cccc(C(F)(F)F)c3)c2n1
remaining activity (CDK2 with cyclin A2; enzyme activity, inhibitor, radiometric; 1 µM): 100%

CC(C)(C)c1ccc(C[C@H](NC(=O)[C@H](Cc2cscn2)NC(=O)CCc2ccccc2)C(=O)N[C@@H](CCCNC(=N)N)C(=O)c2nc3ccccc3s2)cc1
remaining activity (ST14; enzyme activity, inhibitor; 0.1 µM): 80%

Cc1cc([C@@H](C)Nc2ccccc2C(=O)O)c2nc(N3CCC(F)(F)CC3)c(C#N)c(=O)n2c1
remaining binding (Serine/threonine-protein kinase pim-1 (PIM1, Homo sapiens, UniProt P11309); binding, competition with immobilised ligand; 1 µM): 100%

CC(=O)Nc1c(N)nc(SCC(=O)N/N=C/c2ccc([N+](=O)[O-])cc2)[nH]c1=O
inhibition (CDK2 with cyclin A2; enzyme activity, inhibitor; 5 nM): 8.37%

N=C(N)NCCC[C@H](NC(=O)[C@@H]1CCCN1C(=O)[C@H](Cc1cscn1)NC(=O)CCc1ccccc1)C(=O)c1nc2ccccc2s1
remaining activity (ST14; enzyme activity, inhibitor; 0.1 µM): 61%

C=CC(=O)N1CCC(COCC(=O)N2CCN(c3nc(-c4cnc(N)nc4C(F)F)nc(N4CCOC[C@@H]4C)n3)CC2)CC1
remaining binding (Mitogen-activated protein kinase 6 (MAPK6, Homo sapiens, UniProt Q16659); binding, competition with immobilised ligand; 1 µM): 100%

CC(C)(C)C[C@H](NC(=O)[C@H](Cc1cscn1)NC(=O)CCc1ccccc1)C(=O)N[C@@H](CCCNC(=N)N)C(=O)c1nc2ccccc2s1
remaining activity (ST14; enzyme activity, inhibitor; 0.1 µM): 34%

COc1cc(-c2cncc3c2CN(C)Cc2cc(N4CCNCC4)ccc2-3)cc(OC)c1OC
remaining activity (Tyrosine-protein kinase Fyn (FYN, Homo sapiens, UniProt P06241); enzyme activity, inhibitor; 1 µM): 94%
